{"source": "paper PMC9168489", "about": "(Proceedings of the National Academy of Sciences of the …, 2022)", "key": {"HTRA1 (human)": {"molecular_target": "HTRA1 (human) (UniProt Q92743)", "assay": "ITC"}, "tau fibrils [1]": {"system": "tau fibrils", "assay": "Proteolysis of tau fibrils", "assay_type": "biochemical", "conditions": "2.5 µM tau fibrils, 2.5 µM HTRA1/HTRA1-CAPN2, 37 °C, 50 mM Tris HCl pH 8"}, "HTRA1 [2]": {"system": "HTRA1", "assay": "Soluble tau digest with HTRA1", "assay_type": "biochemical, human", "conditions": "SDS-PAGE; for activation of HTRA1 by CAPN2: 0.5 µM HTRA1, 5 µM tau, 50 mM Tris pH 8.0, 37 °C, CAPN2 titration"}, "HTRA1ΔPDZ": {"system": "HTRA1ΔPDZ", "assay": "Soluble tau digest with HTRA1ΔPDZ", "assay_type": "biochemical, human", "conditions": "50 µM peptide, 0.5 µM protease, 5 µM tau, 50 mM Tris pH 8.0, 37 °C; SDS-PAGE", "procedure,_shortened": "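Soluble tau (5 µM) digested by 0.5 µM protease (HTRA1ΔPDZ run alongside full-length HTRA1) in 50 mM Tris pH 8.0 at 37 °C. Peptides derived from the CAPN2 C terminus were added at 50 µM, with a no-peptide control. Samples were taken at several time points and tau cleavage was followed by SDS-PAGE.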"}, "HTRA3": {"system": "HTRA3", "assay": "Tau digest with HTRA3", "assay_type": "biochemical, human", "conditions": "0.5 µM HTRA3, 5 µM tau, 50 µM peptide, 50 mM Tris pH 8.0, 37 °C"}, "HTRA1 Lys305Ala": {"system": "HTRA1 Lys305Ala", "assay": "Tau digest with loop L3 mutant Lys305Ala", "assay_type": "biochemical, human", "conditions": "50 µM peptide", "procedure,_shortened": "(§1)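 HTRA1 loop L3 point mutants were assayed by tau digestion, with or without 50 µM test peptides derived from the CAPN2 C terminus, to measure mutant activity.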"}, "HTRA1 Asn311Ala": {"system": "HTRA1 Asn311Ala", "assay": "Tau digest with loop L3 mutant Asn311Ala", "assay_type": "biochemical, human", "conditions": "50 µM peptide", "procedure,_shortened": "as §1"}, "HTRA2": {"system": "HTRA2", "assay": "Tau digest with HTRA2", "assay_type": "biochemical, human", "conditions": "0.5 µM HTRA2, 5 µM tau, 50 µM peptide, 50 mM Tris pH 8.0, 37 °C"}, "HTRA1 (HEK293 cells)": {"system": "HTRA1 (HEK293 cells)", "assay": "Coimmunoprecipitation of HTRA1 with CAPN2", "assay_type": "cell-based, human", "conditions": "HEK293 lysates; Strep or Myc beads; n = 3"}, "tau fibrils [3]": {"system": "tau fibrils", "conditions": "in the presence of Ca^2+; cited from earlier work"}, "HTRA1 [4]": {"molecular_target": "HTRA1", "assay": "ITC of HTRA1SA and CAPN2CA", "assay_type": "binding, human", "conditions": "500 µM HTRA1SA in syringe titrated to 10 µM CAPN2CA, 50 mM bicine, 150 mM NaCl pH 9.0, 37 °C"}, "tau fibrils [5]": {"system": "tau fibrils", "assay": "Sedimentation assay of tau fibrils", "assay_type": "biochemical", "conditions": "no Ca^2+, ultracentrifugation", "procedure,_shortened": "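Tau fibrils were incubated with HTRA1SA alone, the HTRA1SA–CAPN2 complex, CAPN2 alone, or no protein, then ultracentrifuged. Total sample taken before centrifugation, pellet and supernatant fractions were resolved by SDS-PAGE and stained with Coomassie.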"}, "tau": {"system": "tau", "assay": "Soluble tau digest with CAPN2 alone", "assay_type": "biochemical", "conditions": "buffers without Ca^2+", "procedure,_shortened": "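5 µM soluble tau was incubated with 0.5 µM CAPN2 in 50 mM Tris HCl, pH 8, at 37 °C. Aliquots were withdrawn at set time points and analysed by SDS-PAGE.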"}}, "note": "Where no end group is shown, it is not given here."}
{"molecule": "CFD peptide, carboxyl terminus of complement factor D", "values": [{"measurement": "Kd", "setting": "HTRA1 (human)", "value": 4, "unit": "µM"}]}
{"molecule": "HTRA1–CAPN2 complexes: hetero-oligomeric complex consisting of the cysteine protease calpain 2 (CAPN2) and HTRA1", "values": [{"measurement": "proteolysis of tau fibrils", "setting": "tau fibrils [1]", "value": "a slight decrease of HTRA1 activity"}, {"measurement": "degradation of soluble tau", "setting": "HTRA1 [2]; 5 µM tau, 0.5 µM HTRA1, 0.5 µM CAPN2, 37 °C, 50 mM Tris HCl pH 8", "value": "degradation of soluble tau was improved"}]}
{"molecule": "LISWLCFSVL", "values": [{"measurement": "activation of HTRA1ΔPDZ by peptides", "setting": "HTRA1ΔPDZ", "value": "not activated"}]}
{"molecule": "LISWLSDSEL", "values": [{"measurement": "activation of HTRA1ΔPDZ by peptides", "setting": "HTRA1ΔPDZ", "value": "activated wild-type but not HTRA1ΔPDZ"}]}
{"molecule": "LISWLSFSDL", "values": [{"measurement": "effect on HTRA3 activity", "setting": "HTRA3", "value": "activated HTRA3 strongly"}, {"measurement": "activation of HTRA1 Lys305Ala", "setting": "HTRA1 Lys305Ala", "value": "still allowed activation"}, {"measurement": "activation of HTRA1 Asn311Ala", "setting": "HTRA1 Asn311Ala", "value": "still allowed activation"}, {"measurement": "effect on HTRA2 activity", "setting": "HTRA2", "value": "HTRA2 weakly"}]}
{"molecule": "CAPN2: CAPN2 heterodimer consists of a cysteine protease and a regulatory subunit (protein, UniProt P17655 20-700; P04632 1-268, looked up) Calpain-2 catalytic subunit: SHDRAIKYLNQDYEALRNECLEAGTLFQDPSFPAIPSALGFKELGPYSSKTRGIEWKRPTEICADPQFIIGGATRTDICQGALGDCWLLAAIASLTLNEEILARVVPLNQSFQENYAGIFHFQFWQYGEWVEVVVDDRLPTKDGELLFVHSAEGSEFWSALLEKAYAKINGCYEALSGGATTEGFEDFTGGIAEWYELKKPPPNLFKIIQKALQKGSLLGCSIDITSAADSEAITFQKLVKGHAYSVTGAEEVESNGSLQKLIRIRNPWGEVEWTGRWNDNCPSWNTIDPEERERLTRRHEDGEFWMSFSDFLRHYSRLEICNLTPDTLTSDTYKKWKLTKMDGNWRRGSTAGGCRNYPNTFWMNPQYLIKLEEEDEDEEDGESGCTFLVGLIQKHRRRQRKMGEDMHTIGFGIYEVPEELSGQTNIHLSKNFFLTNRARERSDTFINLREVLNRFKLPPGEYILVPSTFEPNKDGDFCIRVFSEKKADYQAVDDEIEANLEEFDISEDDIDDGFRRLFAQLAGEDAEISAFELQTILRRVLAKRQDIKSDGFSIETCKIMVDMLDSDGSGKLGLKEFYILWTKIQKYQKIYREIDVDRSGTMNSYEMRKALEEAGFKMPCQLHQVIVARFADDQLIIDFDNFVRCLVRLETLFKIFKQLDPENTGTIELDLISWLCFSVL Calpain small subunit 1: MFLVNSFLKGGGGGGGGGGGLGGGLGNVLGGLISGAGGGGGGGGGGGGGGGGGGGGTAMRILGGVISAISEAAAQYNPEPPPPRTHYSNIEANESEEVRQFRRLFAQLAGDDMEVSATELMNILNKVVTRHPDLKTDGFGIDTCRSMVAVMDSDTTGKLGFEEFKYLWNNIKRWQAIYKQFDTDRSGTICSSELPGAFEAAGFHLNEHLYNMIIRRYSDESGNMDFDNFISCLVRLDAMFRAFKSLDKDGTGQIQVNIQEWLQLTMYS", "values": [{"measurement": "coimmunoprecipitation with HTRA1", "setting": "HTRA1 (HEK293 cells)", "value": "complex formation was supported by coimmunoprecipitations"}, {"measurement": "proteolysis of tau fibrils by CAPN2", "setting": "tau fibrils [3]", "value": "proteolyzes fibrils"}, {"measurement": "Kd", "setting": "HTRA1 [4]", "value": 4, "unit": "µM"}, {"measurement": "tau fibril dissociation (solubilization)", "setting": "tau fibrils [5]; equimolar amounts, SDS-PAGE and Coomassie", "value": "Partial fibril dissociation"}, {"measurement": "co-sedimentation with tau fibrils", "setting": "tau fibrils [5]", "value": "co-sedimentation of CAPN2 and fibrils"}, {"measurement": "digestion of tau by CAPN2", "setting": "tau", "value": "does not digest tau"}, {"measurement": "activation of HTRA1 by CAPN2", "setting": "HTRA1 [2]", "value": "improved activation of HTRA1 by CAPN2 compared to the isolated C-terminal decapeptide"}]}
{"molecule": "CAPN2CA (protein) chain 1: SHDRAIKYLNQDYEALRNECLEAGTLFQDPSFPAIPSALGFKELGPYSSKTRGIEWKRPTEICADPQFIIGGATRTDICQGALGDAWLLAAIASLTLNEEILARVVPLNQSFQENYAGIFHFQFWQYGEWVEVVVDDRLPTKDGELLFVHSAEGSEFWSALLEKAYAKINGCYEALSGGATTEGFEDFTGGIAEWYELKKPPPNLFKIIQKALQKGSLLGCSIDITSAADSEAITFQKLVKGHAYSVTGAEEVESNGSLQKLIRIRNPWGEVEWTGRWNDNCPSWNTIDPEERERLTRRHEDGEFWMSFSDFLRHYSRLEICNLTPDTLTSDTYKKWKLTKMDGNWRRGSTAGGCRNYPNTFWMNPQYLIKLEEEDEDEEDGESGCTFLVGLIQKHRRRQRKMGEDMHTIGFGIYEVPEELSGQTNIHLSKNFFLTNRARERSDTFINLREVLNRFKLPPGEYILVPSTFEPNKDGDFCIRVFSEKKADYQAVDDEIEANLEEFDISEDDIDDGFRRLFAQLAGEDAEISAFELQTILRRVLAKRQDIKSDGFSIETCKIMVDMLDSDGSGKLGLKEFYILWTKIQKYQKIYREIDVDRSGTMNSYEMRKALEEAGFKMPCQLHQVIVARFADDQLIIDFDNFVRCLVRLETLFKIFKQLDPENTGTIELDLISWLCFSVL chain 2: MFLVNSFLKGGGGGGGGGGGLGGGLGNVLGGLISGAGGGGGGGGGGGGGGGGGGGGTAMRILGGVISAISEAAAQYNPEPPPPRTHYSNIEANESEEVRQFRRLFAQLAGDDMEVSATELMNILNKVVTRHPDLKTDGFGIDTCRSMVAVMDSDTTGKLGFEEFKYLWNNIKRWQAIYKQFDTDRSGTICSSELPGAFEAAGFHLNEHLYNMIIRRYSDESGNMDFDNFISCLVRLDAMFRAFKSLDKDGTGQIQVNIQEWLQLTMYS", "values": [{"measurement": "activation of HTRA1 by CAPN2", "setting": "HTRA1 [2]", "value": "dose-dependent activation of HTRA1"}]}
{"molecule": "EWTDDDLVESL (not fully specified)", "note": "[CCNH peptide, carboxyl terminus of cyclin H]", "values": [{"measurement": "Kd", "setting": "HTRA1 (human)", "value": 40, "unit": "µM"}]}
